Experimental data reported in paper PMC3428429 (Biochimica et biophysica acta, 2012).

How the values were obtained:
[1] = Two step assay, step one: terbium/DPA leakage from vesicles
[2] = Two step assay, step two: dithionite quenching of NBD lipids; conditions: 1 μM peptide, at least 8 h
[3] = Incremental leakage assay
[4] = Serial dilution leakage assay; conditions: independent of total P:L (0.05 to 0.001)
Method in brief: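 Terbium-loaded LUVs (100 nm extruded; 50 mM TbCl₃, 100 mM sodium citrate, 10 mM TES pH 7.2 inside), external Tb removed by gel filtration. Outside buffer is 300 mM NaCl, 10 mM TES pH 7.2 with 50 μM DPA. Test compound runs 0.078–1.25 μM at six fixed total P:L ratios in 96-well plates. Triton X-100 wells with matched lipid give 100% leakage. Repeated with BSA to block well adsorption.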

Row | Substance | terbium leakage ([1]; P:L=0.02 (1:50), only in PG-containing vesicles, 1 μM peptide, at least 8 h) | access to the vesicle interior at equilibrium ([2]; P:L = 0.005 (1:200)) | access to NBD lipids at equilibrium ([2]; P:L=0.02 (1:50), only in PG-containing vesicles) | lowest P:L ratio with measurable pore-forming activity ([1]; 1:10000 or 10 peptides per vesicle, supplemental Figure S1) | leakage in multiple lipid additions, PEG-lipid vesicles ([3]; vesicles containing 5 mol % PEG2000-headgroup conjugated lipids, supplemental Figure S5A) | lipid exchange between vesicles along with peptide ([3]; vesicles doped with fluorescent lipids, supplemental Figure S5B) | peptide concentration at which all leakage curves reach 100% leakage [4] [nM]
1 | ALWKTMLKKLGTMALHAGKAALGAAADTISQGTQ [dermaseptin S1] | high leakage | no access to the vesicle interior at equilibrium | high access to NBD lipids |  |  |  | 
2 | Ac-UPUAUAQUVUGLUPVUUQQF-OH [alamethicin] |  |  |  | ≤ 0.0001 | near complete leakage in multiple lipid additions | no lipid exchange between vesicles | ≤ 500
